The results in this text go back to ChEMBL document CHEMBL3627612, “Hirsutinolide Series Inhibit Stat3 Activity, Alter GCN1, MAP1B, Hsp105, G6PD, Vimentin, TrxR1, and Importin α-2 Expression, and Induce Antitumor Effects against Human Glioma” (J Med Chem, 2015).

The subject of one series is MCF7. Nature of the series: Antiproliferative activity against human MCF7 cells for 72 hrs by cyquant assay. Conditions: MCF7, 72 h. Type of series: functional, cell-based. In a few lines: (§1)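 CyQuant proliferation assay after 72 h compound exposure of cultured cells; relative viability normalized to DMSO-treated control; IC50 values derived. Glioma lines grown in RPMI or DMEM with 10% FBS and 1% nonessential amino acids.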

A short description of series [1]: Cytotoxicity against mouse NIH/3T3 cells after 72 hrs by cyquant cells. Type of series: cell-based. Conditions: NIH3T3, 72 h. In a few lines:
as §1

The subject of the next series is U-251. The series is described as follows: Antiproliferative activity against human U251MG cells at 5 uM for 72 hrs by cyquant assay. Type of series: functional. In a few lines: as §1
Series [2] deals with MDA-MB-231. Nature of the series: Antiproliferative activity against human MDA-MB-231 cells at 5 uM for 72 hrs by cyquant assay. Type of series: functional, cell-based.
The next series relates to SF-295. Nature of the series: Antiproliferative activity against human SF295 cells at 5 uM for 72 hrs by cyquant assay. Type of series: functional, cell-based.
Series [3] can be described thus: Cytotoxicity against mouse NIH/3T3 cells at 5uM after 72 hrs by cyquant cells. Conditions: nih3t3, 72 h. Type of series: cell-based. The method in brief:
as §1

Series [4] deals with Signal transducer and activator of transcription 3 (Mus musculus) (UniProt P42227). The series is described as follows: Inhibition of Stat3 dimer DNA binding activity in mouse NIH3T3/vSrc nuclear extract at 5 uM preincubated for 30 mins followed by addition of radiolabeled probe hSIE for 30 mins by EMSA. (In general: In EMSA bound probe runs differently from free probe, usually more slowly.)

Another series relates to NIH3T3. The series is described as follows: Inhibition of Stat5 dimer DNA binding activity in EGF-stimulated mouse NIH3T3 nuclear extract expressing human EGFR at 5 uM preincubated for 30 mins followed by addition of radiolabeled probe MGFe for 30 mins by EMSA. Type of series: cell-free.
For series [5], the target named is T1, Signal transducer and activator of transcription 1 (Mus musculus) (UniProt P42225).
T1 sequence (whole entry): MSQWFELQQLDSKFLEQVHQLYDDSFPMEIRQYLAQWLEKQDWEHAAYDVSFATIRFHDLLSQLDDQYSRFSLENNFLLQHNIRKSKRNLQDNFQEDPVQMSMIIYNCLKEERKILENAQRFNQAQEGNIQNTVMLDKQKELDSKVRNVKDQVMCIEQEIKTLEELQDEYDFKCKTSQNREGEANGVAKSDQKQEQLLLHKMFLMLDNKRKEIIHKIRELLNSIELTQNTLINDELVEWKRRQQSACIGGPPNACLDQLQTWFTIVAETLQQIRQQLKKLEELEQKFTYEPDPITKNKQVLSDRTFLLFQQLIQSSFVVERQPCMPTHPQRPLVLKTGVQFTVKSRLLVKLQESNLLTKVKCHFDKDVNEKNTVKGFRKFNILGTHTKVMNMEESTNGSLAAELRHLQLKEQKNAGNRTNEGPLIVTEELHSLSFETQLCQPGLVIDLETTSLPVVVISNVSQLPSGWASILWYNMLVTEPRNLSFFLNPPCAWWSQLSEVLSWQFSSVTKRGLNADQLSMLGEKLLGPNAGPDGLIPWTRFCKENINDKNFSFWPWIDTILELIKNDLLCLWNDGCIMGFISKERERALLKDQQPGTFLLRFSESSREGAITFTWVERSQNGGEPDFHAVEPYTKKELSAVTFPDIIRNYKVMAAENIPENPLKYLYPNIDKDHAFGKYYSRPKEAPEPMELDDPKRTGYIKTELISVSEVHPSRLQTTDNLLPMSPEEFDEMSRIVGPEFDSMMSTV
The series is described as follows: Inhibition of Stat1 dimer DNA binding activity in EGF-stimulated mouse NIH3T3 nuclear extract expressing human EGFR at 5 uM preincubated for 30 mins followed by addition of radiolabeled probe hSIE for 30 mins by EMSA.

In series [6] the target is T2, Signal transducer and activator of transcription 3 (Homo sapiens, UniProt P40763). The series is described as follows: Inhibition of Stat3 activity in human U251MG cells assessed as phosphorylated Stat3 level at 5 uM by immunoblot analysis. It is filed as cell-based. Conditions: U-251, TDE = time-dependent effect. A general note: A western blot detects proteins with antibodies after separation by electrophoresis.

In series [7] the target is T2, Signal transducer and activator of transcription 3. Nature of the series: Binding affinity to Stat3 (unknown origin) by NMR analysis.
Series [8] can be described thus: Antiproliferative activity against human U251MG cells for 72 hrs by cyquant assay. Type of series: functional, cell-based. Conditions: U-251, 72 h. In a few lines: as §1
The subject of series [9] is MDA-MB-231. Nature of the series: Antiproliferative activity against human MDA-MB-231 cells for 72 hrs by cyquant assay. Type of series: functional, cell-based. Conditions: MDA-MB-231, 72 h. The method in brief: as §1
The nature of series [10]: Antiproliferative activity against human U373MG cells for 72 hrs by cyquant assay. It is filed as functional, cell-based, U-373MG ATCC. Conditions: U373 MG. The method in brief:
as §1

A short description of series [11]: Antiproliferative activity against human SF295 cells for 72 hrs by cyquant assay. Type of series: functional, cell-based. Conditions: SF-295, 72 h. The method in brief:
as §1

Series [12] deals with Signal transducer and activator of transcription 1/ 3 (Mus musculus) (UniProt P42227+P42225). The series is described as follows: Inhibition of Stat1:Stat3 dimer DNA binding activity in EGF-stimulated mouse NIH3T3 nuclear extract expressing human EGFR assessed as residual activity at 5 uM preincubated for 30 mins followed by addition of radiolabeled probe hSIE for 30 mins by EMSA. It is filed as cell-free.

The target of series [13] is Signal transducer and activator of transcription 3 (Mus musculus) (UniProt P42227). The series is described as follows: Inhibition of Stat3 dimer DNA binding activity in EGF-stimulated mouse NIH3T3 nuclear extract expressing human EGFR assessed as residual activity at 5 uM preincubated for 30 mins followed by addition of radiolabeled probe hSIE for 30 mins by EMSA.
In series [14] the target is T1, Signal transducer and activator of transcription 1 (Mus musculus). Nature of the series: Inhibition of Stat1 dimer DNA binding activity in EGF-stimulated mouse NIH3T3 nuclear extract expressing human EGFR assessed as residual activity at 5 uM preincubated for 30 mins followed by addition of radiolabeled probe hSIE for 30 mins by EMSA.
For series [15], the target named is T2, Signal transducer and activator of transcription 3. The series is described as follows: Inhibition of Stat3 activity in human U251MG cells assessed as phosphorylated Stat3 level at 5 uM after 0.5 to 24 hrs by immunoblot analysis. Type of series: cell-based. Conditions: U-251. The method in brief: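 U251MG cells treated with 5 μM compound for 0–24 h, or with 0–5 μM for 2 h. Whole-cell lysates immunoblotted for pStat3, Stat3, GAPDH. Control was 0.025% DMSO-treated cells.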

The structures appear in SMILES notation. pIC50: −log10 of the molar value. The source made the active and inactive calls. The calls are words filed in the database; no cut-off is given here.

Chain of Signal transducer and activator of transcription 3 (Mus musculus) (P42227 whole entry): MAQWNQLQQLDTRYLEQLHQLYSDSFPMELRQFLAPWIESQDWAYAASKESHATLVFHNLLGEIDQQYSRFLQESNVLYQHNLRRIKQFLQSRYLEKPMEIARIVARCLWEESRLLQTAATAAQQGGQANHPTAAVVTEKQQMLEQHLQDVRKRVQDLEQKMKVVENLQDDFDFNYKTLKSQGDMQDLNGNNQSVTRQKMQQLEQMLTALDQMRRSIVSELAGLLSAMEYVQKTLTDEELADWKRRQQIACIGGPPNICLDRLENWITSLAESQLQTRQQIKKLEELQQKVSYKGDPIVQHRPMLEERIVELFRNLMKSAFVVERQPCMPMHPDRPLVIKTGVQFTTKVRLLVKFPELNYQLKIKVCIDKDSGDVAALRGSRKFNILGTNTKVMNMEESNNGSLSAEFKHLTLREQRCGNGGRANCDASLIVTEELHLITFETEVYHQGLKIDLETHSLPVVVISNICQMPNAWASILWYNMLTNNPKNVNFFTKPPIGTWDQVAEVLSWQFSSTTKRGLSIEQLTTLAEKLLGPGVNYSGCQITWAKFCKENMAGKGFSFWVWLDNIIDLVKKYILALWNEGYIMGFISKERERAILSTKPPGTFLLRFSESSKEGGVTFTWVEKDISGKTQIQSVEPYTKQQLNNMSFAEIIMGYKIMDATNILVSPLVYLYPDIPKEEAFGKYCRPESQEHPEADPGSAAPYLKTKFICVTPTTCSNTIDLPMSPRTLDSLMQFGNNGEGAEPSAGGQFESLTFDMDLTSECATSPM
T2 sequence (P40763 whole entry): as the sequence (P42227 whole entry) above, with D760E counted along it

Regarding `C=C(C)C(=O)O[C@H]1C[C@@H](C)[C@]2(O)CC[C@](C)(/C=C3/OC(=O)C(COC(C)=O)=C31)O2`, the pIC50 is 5.11 in the series with MCF7; 5.15 in [1]; 5.59 in series [8]; 5.28 with MDA-MB-231 [9]; 5.08 in series [10]; 5.04 in [11]. Also, the inhibition result (in the series on U-251; in the series with MDA-MB-231 [2]; in the series with SF-295; in series [4]) was “Active” in each case. The Activity entry in series [3] is “Toxic”; in [7], “Dose-dependent effect”. The inhibition entry (in the series with NIH3T3; in series [5]) was “inactive” in each case. The inhibition result in series [6] is “tde”.
As to `C/C=C(/C)C(=O)O[C@H]1C[C@@H](C)[C@]2(O)CC[C@](C)(/C=C3/OC(=O)C(CO)=C31)O2`, the inhibition result (in the series with U-251; in [4]; in series [15]) was “Active” throughout. For the same molecule, the inhibition result (with MDA-MB-231 [2]; in the series with SF-295; in the series with NIH3T3; in series [5]) was “inactive” each time. Further, the Activity result in series [3] was “Non-toxic”; in [12], 71%; in series [13], 63%; in [14] it was 61%.
With `CCC(C)C(=O)OCC1=C2/C(=C\[C@@]3(C)CC[C@](O)(O3)[C@H](C)C[C@@H]2O)OC1=O` (stereo partly drawn), the inhibition result in series [4] and in series [15] was “Active” throughout.

One may read the pIC50 as −log10 of the IC50, conventionally taken in molar units. Lower therefore signals a large IC50.
